Values belong to the compound of their own block, whether it stands above or below them. Active and inactive are the calls of the source.
Assays:
[1] = test system: L6; experiment: Effect on [3H]2-deoxy-D-glucose uptake in rat L6 cells at 500 uM relative to control; format: functional
Outline: (§1)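 L6 myotubes were held in αMEM with 2% FCS and 23.0 mM D-glucose for 24 h. They were then treated with increasing concentrations in medium with 10% FCS and 23.0 mM D-glucose for 7 or 18 h; vehicle controls ran 18 h. After washing, uptake was measured with 0.1 mM dGlc plus 1.3 µCi/mL [3H]dGlc in PBS pH 7.4 for 5 min at room temperature. Ice-cold PBS stop, SDS lysis, scintillation counting; basal rate set to 100%.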

[2] = Cytotoxicity against rat L6 cells by MTT assay; format: cell-based
Outline: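 MTT assay on L6 myotubes after the treatment incubations: MTT at 2 mg/mL in αMEM for 30 min at 37 °C, formazan dissolved in DMSO, absorbance read at 570 nm.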

[3] = Effect on [3H]2-deoxy-D-glucose uptake in human skeletal muscle cells at 150 uM relative to control; format: functional
[4] = test system: L6; experiment: Increase in GLUT1myc abundance in rat L6 cell membrane at 150 uM after 7 hrs; format: functional, cell-based
Outline: (§2)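 Myc-tagged GLUT1 or GLUT4 L6 myotubes were preconditioned at 5.5 or 23.0 mM glucose for 24 h, then treated in 10% FCS medium for 7 h (18 h for the 5 µM agent). Insulin was 200 nM for 30 min. Intact cells were labeled with rabbit anti-myc (1:200), fixed in 3% formaldehyde, and given HRP anti-rabbit IgG (1:2000). OPD colour was read at 492 nm.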

[5] = test system: L6; experiment: Increase in GLUT4myc abundance in rat L6 cell membrane at 150 uM after 7 hrs; format: functional, cell-based; outline: as §2
[6] = test system: Serum; experiment: Protein binding in fetal calf serum at 5 uM; format: ADME, cell-free, Bos taurus; details: cattle
Outline: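 αMEM with 10% FCS was spiked at 4.6–23.0 µM and held 60 min at 37 °C for total concentration. Samples were ultrafiltered through a 10 kDa cutoff (4400g, 60 min), and the filtrate was hexane-extracted and analysed by LC-MS (SIR m/z 432) for free concentration.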

[7] = test system: L6; experiment: Inhibition of [3H]2-deoxy-D-glucose uptake in rat L6 cells at 150 uM in presence of 100 nM wortmannin; format: functional, cell-based
Outline: (§3)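 L6 myotubes at 23 mM D-glucose received 100 nM wortmannin 30 min before the agents. Treatment ran in 10% FCS medium for 7 h (18 h for the 5 µM agent). A 5-min [3H]dGlc uptake (0.1 mM dGlc, 1.3 µCi/mL) in PBS at room temperature followed, with the vehicle basal rate set to 100%.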

[8] = test system: L6; experiment: Activation of 5-AMP-induced AMPKalpha in rat L6 cells assessed as […] phosphorylation at 150 uM relative to control in presence of compound C; format: cell-based
[9] = test system: L6; experiment: Effect on [3H]2-deoxy-D-glucose uptake in rat L6 cells at 5 uM relative to control; format: functional, cell-based; details: TDE = time-dependent effect; outline: as §1
[10] = test system: L6; experiment: Increase in GLUT1myc abundance in rat L6 cell membrane at 50 uM after 7 hrs; format: functional, cell-based; outline: as §2
[11] = test system: L6; experiment: Increase in GLUT1myc abundance in rat L6 cell membrane at 20 mM after 7 hrs; format: functional, cell-based; outline: as §2
[12] = test system: L6; experiment: Increase in GLUT1myc abundance in rat L6 cell membrane at 5 µM after 18 hrs; format: functional, cell-based; outline: as §2
[13] = test system: L6; experiment: Effect on [3H]2-deoxy-D-glucose uptake in rat L6 cells at 150 uM relative to control; format: functional, cell-based; details: TDE = time-dependent effect; outline: as §1
[14] = species: Homo sapiens; experiment: Activation of 5-AMP-induced AMPKalpha in human skeletal muscle cells assessed as […] phosphorylation at 150 uM relative to control
Outline: (§4)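 Primary human skeletal myoblasts from the rectus abdominis of a donor were differentiated into myotubes and treated in medium with 10% (v/v) FCS, 23.0 mM D-glucose and agent, with vehicle controls. Whole-cell lysates were Western blotted for total AMPKα and […]-AMPKα, with ECL detection and densitometry.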

[15] = test system: L6; experiment: Activation of 5-AMP-induced AMPKalpha in rat L6 cells assessed as […] phosphorylation at 150 uM relative to control; format: cell-based
Outline: (§5)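 L6 myotubes preconditioned 24 h in αMEM with 2% FCS and 23.0 mM D-glucose, then given fresh medium with 10% (v/v) FCS, 23.0 mM D-glucose and test agent; controls received vehicle. Whole-cell lysates (Tris pH 7.5 with phosphatase and protease inhibitors) were blotted for AMPKα and […]-AMPKα, detected by ECL, and bands quantified by densitometry.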

[16] = test system: L6; experiment: Effect on [3H]2-deoxy-D-glucose uptake in rat L6 cells at 50 uM relative to control; format: functional, cell-based; details: TDE = time-dependent effect; outline: as §1
[17] = test system: L6; experiment: Maximal stimulation of [3H]2-deoxy-D-glucose uptake in rat L6 cells preincubated 24 hrs with D-glucose assessed after 6 hrs; format: functional
Outline: (§6)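 L6 myotubes were preconditioned 24 h at 23.0 mM D-glucose, then incubated up to 10 h in the same medium plus pentose (20.0 mM for time course; dose-response for half-maximal and maximal). Cells were washed with PBS, then given a 5-min room-temperature uptake of 0.1 mM dGlc with 1.3 µCi/mL [3H]dGlc. Counts were normalised to protein against untreated controls.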

[18] = test system: L6; experiment: Inhibition of [3H]2-deoxy-D-glucose uptake in rat L6 cells at 20 mM in presence of 100 nM wortmannin; format: functional, cell-based; outline: as §3
[19] = test system: L6; experiment: Increase in [3H]2-deoxy-D-glucose uptake in rat L6 cells at 20 mM preincubated 24 hrs with D-glucose assessed after 6 hrs relative to control; format: functional; outline: as §6
[20] = test system: L6; experiment: Effect on [3H]2-deoxy-D-glucose uptake in rat L6 cells at 20 mM after 7 hrs relative to control in presence of insulin; format: functional, cell-based
Outline: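 L6 myotubes were preconditioned 24 h at 23.0 mM D-glucose, then given fresh αMEM with 23.0 mM D-glucose plus agent for 7 h. Insulin (200 nM) was added for the last 30 min. A 5-min [3H]dGlc uptake (0.1 mM dGlc, 1.3 µCi/mL) was run in PBS at room temperature, with the 23.0 mM glucose basal rate set to 100%.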

[21] = test system: L6; experiment: Activation of AMPKalpha in rat L6 cells assessed as ATP concentration per mg of protein at 20 mM in presence of 23 mM D-glucose; format: cell-based
Outline: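 L6 myotubes were preconditioned at 5.0 or 23.0 mM D-glucose for 24 h, then treated. Cells were washed in cold 0.15 M Tris-HCl pH 7.75 and extracted with ice-cold 0.5% TCA. The cleared supernatant was assayed with luciferase/D-luciferin luminescence at room temperature against an ATP standard curve, expressed per mg protein. DNP 5 mM for 10 min served as the positive control.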

[22] = species: Homo sapiens; experiment: Activation of 5-AMP-induced AMPKalpha in human skeletal muscle cells assessed as Tyr172 phosphorylation at 20 mM relative to control; outline: as §4
[23] = test system: L6; experiment: Activation of 5-AMP-induced AMPKalpha in rat L6 cells assessed as reduction in Tyr172 phosphorylation at 20 mM relative to control in presence of compound C; format: cell-based; parameters: scale not given: the % may be the effect or the level left
[24] = test system: L6; experiment: Increase in GLUT4myc abundance in rat L6 cell membrane at 20 mM after 7 hrs; format: functional, cell-based; outline: as §2
[25] = test system: L6; experiment: Induction of [3H]2-deoxy-D-glucose uptake in rat L6 cells at 20 mM after 6 hrs relative to control; format: functional; outline: as §6
[26] = test system: L6; experiment: Half-maximal stimulation of [3H]2-deoxy-D-glucose uptake in rat L6 cells preincubated 24 hrs with D-glucose assessed after 6 hrs; format: functional; outline: as §6
[27] = Effect on [3H]2-deoxy-D-glucose uptake in human skeletal muscle cells at 20 mM relative to control; format: functional
[28] = test system: L6; experiment: Induction of [3H]3-O-methyl-D-glucose uptake in rat L6 cells at 20 mM after 6 hrs relative to control; format: functional
Outline: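 L6 myotubes were preconditioned 24 h at 23.0 mM glucose, then given D-xylose at 20.0 mM for 6 h. Cells were PBS-washed and incubated 90 s at room temperature with 10 µM 3-O-methylglucose, 5.0 µCi/mL [3H]MeGlc and 0.5 µCi/mL [14C]sucrose. The stop wash was ice-cold PBS with 20 mM glucose, 10 µM cytochalasin B and 2 mM HgCl2. Extracellular 3H was subtracted using sucrose counts.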

[29] = test system: L6; experiment: Activation of 5-AMP-induced AMPKalpha in rat L6 cells assessed as Tyr172 phosphorylation at 20 mM relative to control; format: cell-based; outline: as §5
[30] = test system: L6; experiment: Decrease in GLUT4myc abundance in rat L6 cell membrane pretreated with 23.0 mM D-glucose for 24 hrs at 20 mM after 7 hrs; format: functional; parameters: scale not given: the % may be the effect or the level left
[31] = test system: L6; experiment: Activation of 5-AMP-induced AMPKalpha in rat L6 cells assessed as […] phosphorylation at 5 uM relative to control; format: cell-based; outline: as §5
[32] = test system: L6; experiment: Increase in GLUT4myc abundance in rat L6 cell membrane at 5 µM after 18 hrs; format: functional, cell-based; outline: as §2
[33] = species: Homo sapiens; experiment: Activation of 5-AMP-induced AMPKalpha in human skeletal muscle cells assessed as […] phosphorylation at 5 uM relative to control; outline: as §4
[34] = Effect on [3H]2-deoxy-D-glucose uptake in human skeletal muscle cells at 5 uM relative to control; format: functional
[35] = test system: L6; experiment: Increase in GLUT1myc abundance in rat L6 cell membrane at 5 uM after 18 hrs
[36] = test system: Serum; experiment: Free concentration in fetal calf serum at 5 uM; details: cattle
[37] = test system: L6; experiment: Effect on [3H]2-deoxy-D-glucose uptake in rat L6 cells at 200 uM relative to control; format: functional; outline: as §1
[38] = test system: L6; experiment: Activation of 5-AMP-induced AMPKalpha in rat L6 cells assessed as reduction in hexose transport at 5 uM relative to control in presence of compound C; parameters: scale not given: the % may be the effect or the level left
[39] = test system: L6; experiment: Inhibition of [3H]2-deoxy-D-glucose uptake in rat L6 cells at 5 uM in presence of 100 nM wortmannin; format: functional, cell-based; outline: as §3

Structure (SMILES): CCS[C@@H]1OC[C@@H](O)[C@H](O)[C@H]1O
fold change (FC) [1]: 0.93
MCC [2]: 1 mM

Activity [6]: 98%
Activity [14]: Active
Structure (SMILES): CCSC(SCC)[C@@H]1O[C@H](c2ccccc2)O[C@H](CO)[C@@H]1O
fold change (FC) [3]: 1.49
Activity [4]: inactive
Activity [5]: Active
Activity [7]: Active
Activity [8]: 60%
Activity [9]: tde
Activity [10]: inactive
Activity ([11]; 150 uM, in the assay text read “at 150 uM” for “at 20 mM”): inactive
Activity [12]: inactive
Activity [13]: tde
fold change (FC) [15]: 5.25
Activity [16]: tde

Activity [22]: Active
Structure (SMILES): O=C[C@H](O)[C@@H](O)[C@H](O)CO [XYLOSE]
Activity [4]: inactive
Activity [17]: 13.7 mM
Activity [18]: Active
fold change (FC) [19]: 1.77
Activity [20]: Active
Activity [10]: inactive
Activity [21]: 1.6 mmol
Activity [23]: 68.9%
Activity [24]: Active
fold change (FC) [25]: 1.51
Activity [26]: 5.8 mM
fold change (FC) [27]: 1.43
Activity ([11]; 20 mM): inactive
Activity [12]: inactive
fold change (FC) [28]: 1.69
fold change (FC) [29]: 3.23
Activity [30]: 50%

Activity [33]: Active
free concentration [36]: 100 nM
Structure (SMILES): CCSC(SCC)[C@@H]1O[C@H](c2ccccc2)O[C@@H]2CO[C@H](c3ccccc3)O[C@@H]21
fold change (FC) [31]: 4.89
Activity [4]: inactive
Activity [32]: Active
Activity [9]: tde
Activity [10]: inactive
fold change (FC) [34]: 1.59
Activity [35]: inactive
fold change (FC) [37]: 1.06
Activity [12]: inactive
Activity [13]: tde
MCC [2]: 50 mM
Activity [38]: 48.8%
Activity [16]: tde
Activity [39]: Active

— ChEMBL document CHEMBL1151715, “Novel D-xylose derivatives stimulate muscle glucose uptake by activating AMP-activated protein kinase alpha” (J Med Chem, 2008)
